Compound activity deposited in PubChem BioAssay by The Scripps Research Institute Molecular Screening Center.
This is a sample that favours compounds with a hit; in the whole collection about 1.8% have one here.
M5 PAM – potentiates acetylcholine response at human M5 receptor; P08912; CHO-K1 hM5, Fluo-8 calcium, ACh EC20 PAM; 0% = ACh EC20, 100% = ACh EC100; activation, % at 3 µM; 360,000 compounds, 0.3% hits; AID 624038;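 active = activation above the run cutoff, the mean activation of all test compounds plus 3 SD, cut at about 18% in these data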
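Measured by: Fluo-8 calcium fluorescence; material: human M5 receptor in CHO-K1 cells; schedule: Post-acetylcholine fluorescence recording 140 s; benchmarks: low control EC20 acetylcholine (0%), high control EC100 acetylcholine (100%); read-out: Max/basal fluorescence ratio as % of EC20–EC100 ACh window; compound: single dose, 3 µM nominal final test concentration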
CHRM5 antagonist – antagonists of human muscarinic M5 receptor (CHRM5); P08912; CHO-hM5 cells, Fluo-8 calcium fluorescence, ACh EC80; inhibition, % at 3 µM; 360,000 compounds, 0.59% hits;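 active = inhibition above a per-plate cutoff, the mean of that plate's test compounds plus 3 SD, cut at about 27% in these data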;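 also: 0% = acetylcholine EC80 with DMSO and 100% = DMSO without agonist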
M5 ag – CHRM5 agonism in calcium assay; P08912; CHO-K1 hM5 cells, Fluo-8 calcium fluorescence; 0% DMSO wells, 100% maximal acetylcholine response; activation, % at 3 µM; 360,000 compounds, 0.19% hits; AID 624037;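 active = activation above the run's mean over test compounds plus 3 SD, cut at about 23% in these data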;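 also: signal is peak over basal fluorescence ratio across the kinetic read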
M4 ag – CHRM4 agonism in calcium assay; 360,000 compounds, 0.14% hits; CHO-K1 hM4/Gqi5, Fluo-8 calcium fluorescence; vehicle 0%, full acetylcholine response 100%; P08173; activation, % at 3 µM;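 active = activation above the run mean over all test wells plus 3 SD, cut at about 32% in these data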;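 also: peak over basal fluorescence ratio per well then scaled between controls; 0% = DMSO wells and 100% = acetylcholine at EC100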
Target sequence (P08173 whole entry, looked up): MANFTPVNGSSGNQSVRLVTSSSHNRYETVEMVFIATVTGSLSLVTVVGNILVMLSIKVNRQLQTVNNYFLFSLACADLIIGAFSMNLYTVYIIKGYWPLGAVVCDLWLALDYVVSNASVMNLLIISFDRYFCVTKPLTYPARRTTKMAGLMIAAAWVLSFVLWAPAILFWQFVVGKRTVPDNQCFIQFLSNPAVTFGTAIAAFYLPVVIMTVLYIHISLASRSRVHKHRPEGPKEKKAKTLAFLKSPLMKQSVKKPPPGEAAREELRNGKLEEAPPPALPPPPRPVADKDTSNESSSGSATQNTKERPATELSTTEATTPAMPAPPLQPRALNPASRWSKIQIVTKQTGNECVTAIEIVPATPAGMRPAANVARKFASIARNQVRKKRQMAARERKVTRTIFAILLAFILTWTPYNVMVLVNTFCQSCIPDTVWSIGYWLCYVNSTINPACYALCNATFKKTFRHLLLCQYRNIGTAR
M4 PAM – positive allosteric modulators of human muscarinic M4 receptor. CHO-K1 hM4/Gqi5, Fluo-8 calcium fluorescence, ACh EC20; 0% = ACh EC20, 100% = maximal ACh. activation, % at 3 µM. 360,000 compounds, 0.4% hits;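 active = activation above its plate's cutoff, the mean activation of sample wells plus 3 SD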
M4 antag – blocks acetylcholine activation of human M4 receptor; AID 624125; inhibition, % at 3 µM; P08173; 360,000 compounds, 0.73% hits; CHO-hM4 cells, ACh EC80, Fluo-8 calcium fluorescence;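 active = inhibition above its plate's cutoff, the mean inhibition of sample wells plus 3 SD, cut at about 27% in these data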;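 also: 0% = acetylcholine EC80 with DMSO and 100% = DMSO without agonist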
* hit, by the source's call.

SMILES	M5 PAM	CHRM5 antagonist	M5 ag	M4 ag	M4 PAM	M4 antag
C=CCc1cccc(/C=N/n2cnnc2)c1O	0.4	-1.6	2.2	1.4	40.7*	13.3
COc1cc(C(C)=O)ccc1OCC(=O)Nc1ccc(C)c(S(=O)(=O)N2CCCCCC2)c1	-39.0	32.1*	4.8	26.8	-13.3	17.9
O=C1C=CC(=Nc2ccc3c(c2)Cc2cc(F)ccc2-3)O1	13.0	-1.4	-8.2	2.3	3.3	10.8
Cc1c(C(=O)Nc2cc(F)ccc2F)sc2nc3n(c(=O)c12)CCCCC3	-4.1	-1.1	-0.7	1.4	6.5	-12.4
O=C(Nc1ccc(Cl)c(Cl)c1)c1ccccc1	-1.3	4.9	-2.5	3.2	-5.7	6.3
COc1cc(-c2noc(C3CCCN(C(=O)c4ccccc4)C3)n2)cc(OC)c1OC (centres undefined)	-0.6	-21.9	7.0	-0.4	13.6*	-11.2
CCN(CC)CCN(C(=O)c1ccc([N+](=O)[O-])cc1)c1nc2ccc(OC)cc2s1	7.4	-3.1	-3.6	0.9	32.2*	-14.1
CN(CCCCCCCCC(=O)/C=N/O)Cc1ccccc1	-10.2	10.7	-6.9	1.4	-40.5	72.6*
OCCC1CN(Cc2nc(-c3ccccc3)cs2)CCN1Cc1ccc(F)cc1 (centres undefined)	-4.5	8.7	2.5	9.5	-1.1	1.1
Fc1ccccc1N1CC(c2ccccc2)C(c2cccs2)=N1 (centres undefined)	-4.1	3.2	-1.9	-1.8	-9.7	1.4
O=C(O)CCN1CC2([N+](=O)[O-])CC=C(OCCO)C([N+](=O)[O-])(C1)C2 (centres undefined)	-4.4	7.9	-2.2	0.4	0.5	0.2
CCCCC(CC)CO (centres undefined)	-0.1	4.8	3.4	1.2	13.8	-13.0
N#C/C(=C/c1ccc(N2CCOCC2)o1)C(=O)Nc1ccccc1	-20.8	27.3*	42.6*	53.7*	-16.4	13.2
CCOc1cc(C(=O)N(C)Cc2cc3cc(OC)ccc3[nH]c2=O)cc(OCC)c1OCC	2.8	-4.5	-0.5	1.4	29.7*	-1.9
C=CCn1c(SCC(=O)N(CC)C2CCS(=O)(=O)C2)nc2cc(C(=O)O)ccc2c1=O (centres undefined)	1.8	12.6	2.1	0.1	5.4	-6.8
CCOCCCNC(=O)C(NC(=O)Cc1cccs1)c1ccc(OC)cc1 (centres undefined)	11.2	0.6	1.4	0.7	13.4	-8.9
O=[N+]([O-])c1ccc2c(c1)C(O)n1nc(-c3ccc(Cl)cc3Cl)nc1S2 (centres undefined)	25.1*	0.5	-2.8	0.6	7.4	-18.2
Cc1ccc(S(=O)(=O)N/N=C/c2ccc(OC3CSC3)cc2)cc1	-1.3	15.1	37.8*	42.2*	4.5	19.5
COc1ccc(NC(=O)c2cccnc2Nc2ccc(OC)cc2)cc1	-0.3	4.1	-4.0	2.5	-16.6	51.7*
CC1CCCCC1NC1=NCCS1 (centres undefined)	2.4	2.2	-8.3	0.3	-0.6	1.7
Cc1ccc(C(=O)NCCn2cc(SCC(=O)Nc3cc(C)on3)c3ccccc32)cc1	-21.3	1.1	36.0*	12.9	-3.7	-24.8
CN(C)CC/C=C1\c2ccccc2Sc2cc(F)c(Cl)cc21	-31.7	100.1*	-18.7	16.5	-65.5	99.5*
O=C(CNC(=O)c1ccccc1F)NCc1ccncc1	-4.8	1.4	5.6	1.7	-0.2	4.6
CN1C(=O)c2cccc3c(Cl)ccc(c23)C1=O	10.4	-8.7	-0.9	0.4	4.8	-14.8
O=C(CN1C(=O)c2ccccc2C1=O)Nc1cccc(S(=O)(=O)Nc2ccccc2Cl)c1	1.9	-1.7	2.4	3.6	25.2*	-2.0
SMILES	M5 PAM	CHRM5 antagonist	M5 ag	M4 ag	M4 PAM	M4 antag
COc1ccc(CN(CCC(c2ccc(F)cc2)C2CCOC(C)(C)C2)C(=O)c2ccco2)cc1 (centres undefined)	-20.2	36.2*	-0.1	6.8	-22.4	30.0*
O=C(CSc1ncnc2[nH]ncc12)Nc1nc(-c2ccc(F)c(F)c2)cs1	-15.4	10.4	9.9	20.0	-20.0	31.3*
COc1cc2c(cc1OC)[C@H](C)N(C(=O)NCc1ccccc1)CC2	7.1	6.3	-3.4	1.4	1.3	-9.3
CC(C)Nc1ccc(C(CC(N)=O)NC(=O)c2ccc(Br)cc2)cc1[N+](=O)[O-] (centres undefined)	19.9*	-5.5	1.0	0.2	2.6	-4.7
CC(=O)c1cccc(NS(=O)(=O)c2cc(OCC(N)=O)c(C)cc2Cl)c1	0.1	-1.9	1.7	-0.3	0.3	1.2
C=CCn1c(SCCC)nc(O)cc1=O	-9.2	8.7	22.2	62.1*	-3.7	2.5
CC1=CC(C)(C)NC(=S)N1c1ccccc1C	-2.3	16.3	-0.1	0.9	-5.0	12.3
COc1ccc(CCN2CCCn3c2nc2c3c(=O)[nH]c(=O)n2C)cc1OC	-3.4	6.9	-2.9	2.3	3.0	-5.4
COc1ccccc1CNC(=O)Nc1nc(C(N)C(C)C)cs1 (centres undefined)	-2.3	-0.3	1.0	1.2	1.8	2.6
COc1ccc(N2C(=S)NC3CS(=O)(=O)CC32)cc1 (centres undefined)	-7.8	16.7	-3.1	0.2	-26.2	27.9*
CC(=O)c1ccc(N2CCN(C(=S)Nc3ccc(Oc4ccccc4)cc3)CC2)cc1	-30.9	34.8*	2.5	13.4	-21.1	18.5
COCCN(C(=O)CCC(=O)Nc1cc(C)on1)C(C(=O)NC1CCCC1)c1ccccc1F (centres undefined)	27.6*	17.5	5.9	-0.3	-20.2	75.0*
Cc1ccc(S(=O)(=O)Nc2cccc3cccnc23)cc1	-5.4	18.1	-2.6	2.9	-5.0	31.9*
Cc1ccc(NC(=O)C(C)OC(=O)Cc2c[nH]c3ccccc23)cc1 (centres undefined)	17.0	-10.1	-5.5	2.4	23.7*	-12.2
COc1ccc(CNC(=O)c2cccc3c(-c4cccc(C(N)=O)c4)coc23)cc1OC	-16.6	27.2*	9.2	20.9	-10.0	20.8
CCCCCCCCCCCCN1[C@@H](CC(=O)OC)c2cc(F)cc(F)c2S1(=O)=O	6.4	1.0	0.6	1.1	26.1*	-3.6
c1coc(-c2cc3nc(NC4CCCCC4)ccn3n2)c1	-7.8	18.9	0.7	1.9	-2.5	9.4
COc1cc2c(CCNC(C)=O)c[nH]c2cc1Cl	-7.5	-0.5	1.2	2.0	-9.2	16.8
O=C(Nc1cccc(Cl)c1)Nc1cccc(Cl)c1	-22.5	23.0	-1.1	15.9	-2.1	3.4
